Assay results pooled from the literature.
Compare with care: the assays were run in different laboratories.
Target: Phosphorylase b kinase gamma catalytic chain, liver/testis isoform (PHKG2, Homo sapiens, UniProt P15735)
Residues used in one study (P15735 1-406): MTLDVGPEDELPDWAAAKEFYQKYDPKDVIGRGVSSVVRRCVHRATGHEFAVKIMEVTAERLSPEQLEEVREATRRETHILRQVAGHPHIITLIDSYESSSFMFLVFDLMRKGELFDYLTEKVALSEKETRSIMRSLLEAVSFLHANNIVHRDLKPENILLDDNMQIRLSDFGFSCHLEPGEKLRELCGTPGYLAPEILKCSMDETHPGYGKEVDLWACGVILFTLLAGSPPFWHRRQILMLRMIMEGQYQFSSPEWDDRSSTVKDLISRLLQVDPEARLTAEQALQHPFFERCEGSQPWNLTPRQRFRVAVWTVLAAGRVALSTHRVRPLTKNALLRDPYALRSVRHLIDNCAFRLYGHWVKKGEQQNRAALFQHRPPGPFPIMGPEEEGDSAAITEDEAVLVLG

| SMILES | test | setting | endpoint | value |
| --- | --- | --- | --- | --- |
| Cn1cc(-c2cc(F)cc(N3CCn4c(cc5c4CCCC5)C3=O)c2CO)cc(Nc2ccc(N3CCN(C4COC4)CC3)cn2)c1=O | enzyme activity, inhibitor | 0.1 µM | inhibition | 8% |
| CC(C)(C)c1cc(C=C(C#N)C#N)cc(Br)c1O | enzyme activity, inhibitor | 0.5 µM | remaining activity | 106% |
| Cn1cc(-c2cccc(N3CCc4c(sc5c4CC(C)(C)C5)C3=O)c2CO)cc(Nc2ccncn2)c1=O | enzyme activity, inhibitor | 1 µM | inhibition | -1% |
| COc1ncccc1-c1cnn2ccc(N3CCN(C(=O)OC(C)C)CC3)nc12 | binding, competition with immobilised ligand | 1 µM | remaining binding | 100% |
| O=c1[nH]c2ccccc2n1C1CCN(Cc2ccc(-c3[nH]c4cc5ncnc5cc4nc3-c3ccccc3)cc2)CC1 | cell-free assay | 0.5 µM | remaining signal | 104% |
| Cn1cncc1[C@@](O)(COc1ccc(C#N)cc1-c1ccc(OC(F)(F)F)cc1)c1ccc(C#N)cc1 | cell-free assay, competition with immobilised ligand | 1 µM | remaining binding | 92% |
| Nc1ncc(-c2nc(N3CCOCC3)nc(N3CCOCC3)n2)c(C(F)F)n1 | binding, competition with immobilised ligand | 10 µM | remaining binding | 67% |
| O=C(NCc1ncc(C(F)(F)F)cc1Cl)c1ccc2c(c1)C1(CCS(=O)(=O)CC1)[C@H](C1CC1)N2S(=O)(=O)c1ccc(F)cc1 | cell-free assay, competition with immobilised ligand | 1 µM | remaining binding | 96% |
| Cc1nn(C)cc1-c1nc2c(N3CCN(Cc4ccc(Cl)cc4)CC3)c(Cl)cnc2[nH]1 | binding, competition with immobilised ligand | 1 µM | remaining binding | 100% |
